Reference: ChEMBL document CHEMBL1143195, “Novel sulfonanilide analogs decrease aromatase activity in breast cancer cells: synthesis, biological evaluation, and ligand-based pharmacophore identification” (J Med Chem, 2008)
The source made the active and inactive calls. No cut-off for these calls is given here.

Legend:
Aromatase = target: T1, Aromatase (Homo sapiens, UniProt P11511); experiment: Inhibition of aromatase in human SKBR3 cells by tritiated water release assay; assay type: cell-based; conditions: sk-br-3
T1 sequence (P11511 whole entry): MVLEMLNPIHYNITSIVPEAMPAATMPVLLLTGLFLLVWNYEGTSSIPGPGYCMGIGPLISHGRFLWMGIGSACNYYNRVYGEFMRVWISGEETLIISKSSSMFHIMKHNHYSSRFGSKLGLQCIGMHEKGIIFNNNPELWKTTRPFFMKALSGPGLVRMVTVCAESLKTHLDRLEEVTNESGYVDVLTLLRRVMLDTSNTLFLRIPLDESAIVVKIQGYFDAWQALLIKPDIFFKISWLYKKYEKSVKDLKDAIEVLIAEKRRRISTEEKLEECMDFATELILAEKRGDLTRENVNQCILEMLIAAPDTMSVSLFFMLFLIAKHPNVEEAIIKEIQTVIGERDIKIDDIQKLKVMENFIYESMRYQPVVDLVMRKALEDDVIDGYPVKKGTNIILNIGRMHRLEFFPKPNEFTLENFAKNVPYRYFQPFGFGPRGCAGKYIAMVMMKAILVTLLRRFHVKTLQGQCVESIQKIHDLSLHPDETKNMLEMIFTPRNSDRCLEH
Summary of the method: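 Subconfluent SK-BR-3 cells were switched to defined DMEM/F12 (human albumin, transferrin, insulin) and treated 24 h at five concentrations in triplicate (0.1% DMSO vehicle). They were then incubated 3 h with 100 nM [1β-3H]-androstenedione. TCA-precipitated medium was chloroform-extracted and charcoal-treated, and 3H2O counted as pmol/h/10^6 cells, normalized by DNA assay. IC50 was taken from sigmoidal dose–response fits.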

SK-BR-3 = experiment: Cytotoxicity against human SKBR3 cells by diphenylamine DNA assay; assay type: functional, cell-based

Row | Structure (SMILES) | IC50 (Aromatase) [µM] | Activity (SK-BR-3)
1 | CN(c1ccc([N+](=O)[O-])cc1OCc1ccc([N+](=O)[O-])cc1)S(C)(=O)=O | 0.49 | 
2 | O=C(Nc1ccc([N+](=O)[O-])cc1OCc1ccccc1)c1ccccc1 | > 25 | 
3 | N#Cc1ccc(C(=O)Nc2ccc([N+](=O)[O-])cc2OCc2ccccc2)cc1 | > 25 | 
4 | Cc1ccc(C)c(COc2cc([N+](=O)[O-])ccc2N(C)S(C)(=O)=O)c1 |  | Active
5 | CS(=O)(=O)Nc1ccc([N+](=O)[O-])cc1OCc1cccc2ccccc12 | 5.74 | 
6 | O=C(Nc1ccc([N+](=O)[O-])cc1OCc1ccccc1)c1ccc(Cl)c([N+](=O)[O-])c1 | > 25 | 
7 | CCCCCCCCCOc1cc([N+](=O)[O-])ccc1N(C)S(C)(=O)=O | 3.96 | 
8 | O=C(Nc1ccc([N+](=O)[O-])cc1OCc1ccccc1)c1ccc2ccccc2c1 | > 25 | 
9 | CN(c1ccc([N+](=O)[O-])cc1OCc1ccc(Cl)cc1)S(C)(=O)=O | 2.4 | 
10 | CC(=O)Nc1ccc(N(C)S(C)(=O)=O)c(OCc2ccccc2)c1 | 16.7 | 
11 | O=C(Nc1ccc([N+](=O)[O-])cc1OCc1ccccc1)C1CCCCC1 | > 25 | 
12 | CCCCCCOc1cc([N+](=O)[O-])ccc1N(C)S(C)(=O)=O | 4.49 | 
13 | O=C(Nc1ccc([N+](=O)[O-])cc1OCc1ccccc1)c1ccc([N+](=O)[O-])cc1 | > 25 | 
14 | CCCOc1cc([N+](=O)[O-])ccc1NS(C)(=O)=O | 2.51 | 
15 | O=C(Nc1ccc([N+](=O)[O-])cc1OCc1ccccc1)c1ccc(-c2ccccc2)cc1 | > 25 | 
16 | CC(C)Oc1cc([N+](=O)[O-])ccc1N(C)S(C)(=O)=O | 2.81 | 
17 | Cc1ccc(COc2cc([N+](=O)[O-])ccc2N(C)S(C)(=O)=O)cc1 | 2.33 | 
18 | CCCCCCOc1cc([N+](=O)[O-])ccc1NS(C)(=O)=O | 2.67 | 
19 | Cc1ccc(S(=O)(=O)Nc2ccc([N+](=O)[O-])cc2OCc2ccccc2)cc1 | 17.4 | 
20 | O=C(Nc1ccc([N+](=O)[O-])cc1OCc1ccccc1)c1ccc(Cl)c(Cl)c1 | > 25 | 
21 | O=C(Nc1ccc([N+](=O)[O-])cc1OCc1ccccc1)c1cccc([N+](=O)[O-])c1 | > 25 | 
22 | CC(C)c1ccc(COc2cc([N+](=O)[O-])ccc2N(C)S(C)(=O)=O)cc1 |  | Active
23 | CS(=O)(=O)Nc1ccc([N+](=O)[O-])cc1OCc1ccc(Br)cc1 | 5.85 | 
24 | CC(C)Oc1cc([N+](=O)[O-])ccc1NS(C)(=O)=O | 5.87 | 
25 | CN(c1ccc([N+](=O)[O-])cc1OCc1ccc2ccccc2c1)S(C)(=O)=O | 2.68 | 
26 | CC(C)c1ccc(COc2cc([N+](=O)[O-])ccc2NS(C)(=O)=O)cc1 | 7.45 | 
27 | COc1ccc(COc2cc([N+](=O)[O-])ccc2NS(C)(=O)=O)cc1 | 7.82 | 

More lines, main results first:

Row | IC50 (Aromatase) [µM] | Structure (SMILES) | Activity (SK-BR-3)
28 | 1.17 | CN(c1ccc([N+](=O)[O-])cc1OCc1cccc2ccccc12)S(C)(=O)=O | 
29 | 2.17 | CS(=O)(=O)Nc1ccc([N+](=O)[O-])cc1OCc1ccc2ccccc2c1 | 
30 | 1.21 | CS(=O)(=O)Nc1ccc([N+](=O)[O-])cc1OCC1CCCCC1 | 
31 | 0.44 | CN(c1ccc([N+](=O)[O-])cc1OC1CCCC1)S(C)(=O)=O | 
32 | 0.29 | CS(=O)(=O)Nc1ccc([N+](=O)[O-])cc1OCc1ccc(Cl)cc1 | 
33 | 0.47 | COc1ccc(COc2cc([N+](=O)[O-])ccc2N(C)S(C)(=O)=O)cc1 | 
34 | 1.78 | CN(c1ccc([N+](=O)[O-])cc1OCc1ccc(F)cc1)S(C)(=O)=O | 
35 | 1.77 | CN(c1ccc(NC(=O)c2ccccc2)cc1OCc1ccccc1)S(C)(=O)=O | 
36 | 0.33 | CN(c1ccc([N+](=O)[O-])cc1OCc1ccc(Br)cc1)S(C)(=O)=O | 
37 | 0.76 | CCCOc1cc([N+](=O)[O-])ccc1N(C)S(C)(=O)=O | 
38 | 0.25 | CN(c1ccc(NC(=O)C2CCCCC2)cc1OCc1ccccc1)S(C)(=O)=O | 
39 | 2.17 | O=[N+]([O-])c1ccc(S(=O)(=O)Nc2ccc([N+](=O)[O-])cc2OCc2ccccc2)cc1 | 
40 | 0.33 | CN(c1ccc([N+](=O)[O-])cc1OCc1ccccc1-c1ccccc1)S(C)(=O)=O | 
41 | 0.96 | CN(c1ccc([N+](=O)[O-])cc1OCC1CCCCC1)S(C)(=O)=O | 
42 | 0.12 | CN(c1ccc(NC(=O)c2ccc(-c3ccccc3)cc2)cc1OCc1ccccc1)S(C)(=O)=O | 
43 | 0.4 | CS(=O)(=O)Nc1ccc([N+](=O)[O-])cc1OCc1ccc([N+](=O)[O-])cc1 | 
44 | 0.65 | CN(c1ccc([N+](=O)[O-])cc1OCc1ccc(-c2ccccc2)cc1)S(C)(=O)=O | 
45 | 0.44 | CN(c1ccc(NC(=O)c2ccc(C#N)cc2)cc1OCc1ccccc1)S(C)(=O)=O | 
46 | 0.68 | CS(=O)(=O)Nc1ccc([N+](=O)[O-])cc1OC1CCCCC1 [NS-398] | 

Row | IC50 (Aromatase) [µM] | Structure (SMILES) | Activity (SK-BR-3)
47 | 0.23 | CCC(CC)Oc1cc([N+](=O)[O-])ccc1N(C)S(C)(=O)=O | 
48 | 0.69 | CN(c1ccc(NC(=O)c2ccc(Cl)c(Cl)c2)cc1OCc1ccccc1)S(C)(=O)=O | 
49 | 1.1 | CN(c1ccc(N)cc1OCc1ccccc1)S(C)(=O)=O | 
50 | 0.47 | CN(c1ccc([N+](=O)[O-])cc1OC1CCCCC1)S(C)(=O)=O | 
51 | 0.3 | CCC(CC)Oc1cc([N+](=O)[O-])ccc1NS(C)(=O)=O | 
52 | 0.87 | CS(=O)(=O)Nc1ccc([N+](=O)[O-])cc1OC1CCCC1 | 
53 | 1.07 | CN(c1ccc(NC(=O)c2ccc3ccccc3c2)cc1OCc1ccccc1)S(C)(=O)=O | 
54 | 1.75 | Cc1ccc(COc2cc([N+](=O)[O-])ccc2NS(C)(=O)=O)cc1 | 
55 | 1.18 | CC(=O)Nc1ccc([N+](=O)[O-])cc1OCc1ccccc1 | 
56 | 0.91 | CCCCCCCCCOc1cc([N+](=O)[O-])ccc1NS(C)(=O)=O | 
57 | 0.37 | Cc1ccc(C)c(COc2cc([N+](=O)[O-])ccc2NS(C)(=O)=O)c1 | 
58 | 0.69 | CN(c1ccc(NC(=O)c2ccc(Cl)c([N+](=O)[O-])c2)cc1OCc1ccccc1)S(C)(=O)=O | 
59 | 0.85 | CS(=O)(=O)Nc1ccc([N+](=O)[O-])cc1OCc1ccc(-c2ccccc2)cc1 | 
60 | 0.23 | CS(=O)(=O)Nc1ccc([N+](=O)[O-])cc1OCCc1ccccc1 | 
61 | 0.52 | CN(c1ccc([N+](=O)[O-])cc1OCCc1ccccc1)S(C)(=O)=O | 
62 | 0.58 | CS(=O)(=O)Nc1ccc([N+](=O)[O-])cc1OCc1ccc(F)cc1 | 
63 | 0.81 | CN(c1ccc([N+](=O)[O-])cc1OCc1ccccc1)S(C)(=O)=O | 
64 | 2.14 | CS(=O)(=O)Nc1ccc([N+](=O)[O-])cc1OCc1ccccc1 | 
65 | 0.26 | CS(=O)(=O)Nc1ccc([N+](=O)[O-])cc1OCc1ccccc1-c1ccccc1 | 
